Experimental data as given in ChEMBL document CHEMBL4627345, “Anti-inflammatory effect and inhibition of nitric oxide production by targeting COXs and iNOS enzymes with the 1,2-diphenylbenzimidazole pharmacophore” (Bioorg Med Chem, 2020).
Activity calls are given as the source filed them. The calls are words filed in the database; no cut-off is given here.

How the values were obtained:
[1] = Cytotoxicity against mouse RAW264.7 cells assessed as cell viability at 500 uM measured after 24 hrs by MTT assay relative to control; type: cell-based; settings: read-out: Activity
How it was run: (§1)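 RAW 264.7 murine macrophages grown in RPMI-1640 with 10% heat-inactivated FBS at 37 °C, 5% CO2. Cells seeded at 4 x10^4 per well and exposed 24 h to 0–500 µM compound (DMSO 0.2% final). Medium replaced with 0.5 mg/mL MTT for 4 h, formazan dissolved in isopropanol, absorbance read at 570 nm. Triplicates in three independent experiments.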

[2] = Cytotoxicity against mouse RAW264.7 cells assessed as cell viability at 100 uM measured after 24 hrs by MTT assay relative to control; type: cell-based; settings: read-out: Activity; how it was run: as §1
[3] = biological target: T1, Prostaglandin G/H synthase 1 (Bos taurus) (UniProt O62664); assay: Inhibition of bovine COX1 at 100 uM using arachidonic acid as substrate preincubated for 5 mins followed by substrate addition and measured after 5 mins by […]-based fluorescence assay relative to control
T1 sequence (whole entry): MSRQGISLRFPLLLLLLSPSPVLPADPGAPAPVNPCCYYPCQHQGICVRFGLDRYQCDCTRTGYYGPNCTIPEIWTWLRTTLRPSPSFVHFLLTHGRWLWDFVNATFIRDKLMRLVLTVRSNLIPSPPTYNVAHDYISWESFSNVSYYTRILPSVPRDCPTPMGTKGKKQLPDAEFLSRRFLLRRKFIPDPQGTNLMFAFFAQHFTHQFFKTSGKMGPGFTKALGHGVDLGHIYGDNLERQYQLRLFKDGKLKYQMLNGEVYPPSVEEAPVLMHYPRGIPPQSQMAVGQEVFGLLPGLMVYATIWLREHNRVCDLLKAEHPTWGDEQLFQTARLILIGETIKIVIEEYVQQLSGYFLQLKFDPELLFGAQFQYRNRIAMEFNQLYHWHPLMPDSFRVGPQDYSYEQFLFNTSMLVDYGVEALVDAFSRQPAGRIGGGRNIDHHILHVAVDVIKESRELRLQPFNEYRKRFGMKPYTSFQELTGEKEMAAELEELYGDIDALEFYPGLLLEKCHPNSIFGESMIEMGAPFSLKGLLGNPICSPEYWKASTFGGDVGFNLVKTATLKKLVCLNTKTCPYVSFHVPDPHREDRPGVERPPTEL
How it was run: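 Bovine COX-1 preincubated 5 min in buffer with compound (100 µM) or SC-560 as reference. ADHP and arachidonic acid then added, and resorufin fluorescence read after 5 min (ex 530–540 / em 585–595 nm). Resorufin arises from ADHP reacting with the COX-derived PGG2.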

[4] = Selectivity index, ratio of inhibition of human recombinant COX-2 at 100 uM to inhibition of bovine COX-1 at 100 uM
How it was run: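 SI is COX-2/COX-1 activity ratio. Percent inhibition at 100 µM: human recombinant COX-2 (15 min preincubation) and bovine COX-1 (5 min preincubation). Fluorometric ADHP/arachidonic acid read-out after 5 min.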

[5] = biological target: T2, Prostaglandin G/H synthase 2 (Homo sapiens, UniProt P35354); assay: Inhibition of human recombinant COX-2 using arachidonic acid as substrate preincubated for 15 mins followed by substrate addition and measured after 5 mins by […]-based fluorescence assay
T2 sequence (P35354 whole entry): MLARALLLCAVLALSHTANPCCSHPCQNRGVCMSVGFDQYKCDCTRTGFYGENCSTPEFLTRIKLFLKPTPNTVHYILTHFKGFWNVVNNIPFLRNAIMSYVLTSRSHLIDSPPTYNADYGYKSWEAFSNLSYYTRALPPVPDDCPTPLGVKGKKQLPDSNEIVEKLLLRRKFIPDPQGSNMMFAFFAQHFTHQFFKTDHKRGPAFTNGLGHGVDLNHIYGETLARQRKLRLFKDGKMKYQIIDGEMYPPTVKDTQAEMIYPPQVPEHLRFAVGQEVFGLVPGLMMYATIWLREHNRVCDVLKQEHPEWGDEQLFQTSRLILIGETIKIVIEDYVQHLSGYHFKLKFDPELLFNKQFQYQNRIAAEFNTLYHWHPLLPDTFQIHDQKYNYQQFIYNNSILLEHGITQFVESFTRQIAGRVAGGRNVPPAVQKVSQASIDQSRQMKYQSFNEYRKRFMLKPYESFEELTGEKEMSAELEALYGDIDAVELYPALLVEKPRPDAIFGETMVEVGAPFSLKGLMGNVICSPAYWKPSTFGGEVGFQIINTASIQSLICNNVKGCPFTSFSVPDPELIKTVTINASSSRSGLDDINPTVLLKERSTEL
How it was run: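 Human recombinant COX-2 preincubated 15 min in buffer with compound (100 µM) or DuP-697 as reference. ADHP and arachidonic acid then added, and resorufin fluorescence read after 5 min (ex 530–540 / em 585–595 nm).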

[6] = biological target: T3, Nitric oxide synthase, inducible (Mus musculus) (UniProt P29477); assay: Inhibition of iNOS in mouse macrophages assessed as reduction in LPS-induced nitric oxide production at 50 uM incubated for overnight by griess assay relative to control
T3 sequence (whole entry): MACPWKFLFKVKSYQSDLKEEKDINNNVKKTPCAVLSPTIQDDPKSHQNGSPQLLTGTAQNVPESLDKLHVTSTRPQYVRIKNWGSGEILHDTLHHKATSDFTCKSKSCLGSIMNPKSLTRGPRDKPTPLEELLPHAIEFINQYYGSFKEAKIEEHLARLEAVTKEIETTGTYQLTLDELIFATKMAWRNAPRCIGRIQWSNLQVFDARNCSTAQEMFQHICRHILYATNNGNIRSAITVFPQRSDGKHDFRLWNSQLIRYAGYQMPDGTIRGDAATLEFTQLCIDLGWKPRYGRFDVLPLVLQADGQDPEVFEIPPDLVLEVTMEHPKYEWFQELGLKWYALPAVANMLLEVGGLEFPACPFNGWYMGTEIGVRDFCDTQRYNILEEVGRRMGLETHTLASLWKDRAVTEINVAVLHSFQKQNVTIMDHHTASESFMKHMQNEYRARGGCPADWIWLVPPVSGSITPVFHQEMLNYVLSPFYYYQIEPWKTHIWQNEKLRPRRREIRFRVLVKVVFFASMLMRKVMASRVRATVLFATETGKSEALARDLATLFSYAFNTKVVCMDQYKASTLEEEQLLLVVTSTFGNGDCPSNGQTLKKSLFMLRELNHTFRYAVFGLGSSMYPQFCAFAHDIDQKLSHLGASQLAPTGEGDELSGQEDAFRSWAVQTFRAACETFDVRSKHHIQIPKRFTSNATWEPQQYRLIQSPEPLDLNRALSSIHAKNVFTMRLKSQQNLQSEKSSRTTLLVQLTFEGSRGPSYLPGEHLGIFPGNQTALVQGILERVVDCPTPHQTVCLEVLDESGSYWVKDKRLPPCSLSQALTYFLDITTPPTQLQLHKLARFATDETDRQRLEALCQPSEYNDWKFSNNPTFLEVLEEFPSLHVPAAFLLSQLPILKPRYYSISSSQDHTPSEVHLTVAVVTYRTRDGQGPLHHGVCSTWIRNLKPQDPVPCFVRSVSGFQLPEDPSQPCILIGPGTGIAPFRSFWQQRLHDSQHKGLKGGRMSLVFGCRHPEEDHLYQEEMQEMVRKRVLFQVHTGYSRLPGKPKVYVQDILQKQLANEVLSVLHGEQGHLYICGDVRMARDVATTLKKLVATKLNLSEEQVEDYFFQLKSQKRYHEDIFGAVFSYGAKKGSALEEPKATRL
How it was run: (§2)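 Murine macrophages seeded at 4 x10^4 per well with compound at 50 or 100 µM, with or without LPS (100 ng/mL), overnight under standard conditions. Supernatant mixed 1:1 with Griess reagent and read at 570 nm. Nitrite quantified from a NaNO2 standard curve. Triplicates in three independent experiments.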

[7] = biological target: T3, Nitric oxide synthase, inducible (Mus musculus); assay: Inhibition of iNOS in mouse macrophages assessed as reduction in LPS-induced nitric oxide production at 100 uM incubated for overnight by griess assay relative to control; how it was run: as §2
Rattus norvegicus = assay: Antiinflammatory activity in Wistar rat assessed as inhibition of carrageenan-induced paw edema formation at 100 mg/kg, po administered 1 hr before carrageenan stimulation and measured after up to 6 hrs relative to control; type: functional
How it was run: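 Male Wistar rats (250–300 g), N = 5 per group, dosed orally 1 h before 0.1 mL of 1% carrageenan in physiological saline was injected into the right paw. Paw volume was read by plethysmometer at 0, 1, 2, 3, 4, 5 and 6 h. Edema was taken as the right-minus-left paw volume difference. % inhibition = (untreated − treated)/untreated × 100 at each time point.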

RAW264.7 = assay: Cytotoxicity against mouse RAW264.7 cells assessed as reduction in cell viability at 500 uM measured after 24 hrs by MTT assay; type: cell-based; settings: raw264.7, 24 h; how it was run: as §1

| Structure (SMILES) | inhibition [3] [%] | Selectivity Index [4] | IC50 [5] [µM] | inhibition [6] [%] | inhibition [7] [%] | viability at 24 h, 500 µM [1] [%] | viability at 24 h, 100 µM [2] [%] | inhibition (Rattus norvegicus) | inhibition in vivo at 100 mg/kg (Rattus norvegicus) [%] | Activity (RAW264.7) |
| --- | --- | --- | --- | --- | --- | --- | --- | --- | --- | --- |
| Nc1ccc(-n2c(-c3ccc(Cl)cc3)nc3ccccc32)cc1 | 39 | 1.15 | 193 | 24.9 | 52.2 | ≥ 80 | > 90 | Active |  |  |
| Nc1ccc(-c2nc3ccccc3n2-c2ccc(N)cc2)cc1 | 29.7 | 1.55 | 173 | 42.5 | 44.1 | ≥ 80 | > 90 | Active |  |  |
| CC(=O)Nc1ccc(-n2c(-c3ccc(Br)cc3)nc3ccccc32)cc1 | 48.7 | 0.58 |  | 77.3 | 83.6 |  | > 90 | Active |  |  |
| CC(=O)Nc1ccc(-c2nc3ccccc3n2-c2ccc(NC(C)=O)cc2)cc1 | 59.5 | 0.53 |  | 10.1 | 15.3 |  | > 90 | Active |  |  |
| CC(=O)Nc1ccc(-n2c(-c3ccc(Cl)cc3)nc3ccccc32)cc1 | 47.4 | 0.51 |  | 75.9 | 86.4 |  | > 90 | Active |  |  |
| Cc1ccc(-c2ncc(Cl)cc2-c2ccc(S(C)(=O)=O)cc2)cn1 [ETORICOXIB] | 23.4 | 2.68 |  | 79.8 | 87.3 |  |  |  | 35 |  |
| O=[N+]([O-])c1ccc(-n2c(-c3ccccc3)nc3ccccc32)cc1 | 40.6 | 1.05 | 162 | 38.1 | 44 |  | > 90 | Active |  | Toxic |
| Nc1ccc(-n2c(-c3ccc(Br)cc3)nc3ccccc32)cc1 | 62.3 | 0.11 |  | 62.5 | 74.2 | ≥ 80 | > 90 | Active |  |  |
| CC(C)Cc1ccc(C(C)C(=O)O)cc1 (centres undefined) [IBUPROFEN] | 56.6 |  |  | 82.1 | 83.7 |  |  |  | 42 |  |

Second part, led by results:

| inhibition [3] [%] | Selectivity Index [4] | IC50 [5] [µM] | inhibition [6] [%] | inhibition [7] [%] | Structure (SMILES) | viability at 24 h, 500 µM [1] [%] | viability at 24 h, 100 µM [2] [%] | inhibition (Rattus norvegicus) | inhibition in vivo at 100 mg/kg (Rattus norvegicus) [%] | Activity (RAW264.7) |
| --- | --- | --- | --- | --- | --- | --- | --- | --- | --- | --- |
| 18.3 | 2.77 | 102 | 46.5 | 45.8 | O=[N+]([O-])c1ccc(-n2c(-c3ccc(Br)cc3)nc3ccccc32)cc1 |  | > 90 |  | 42 | Toxic |
| 31 | 1.06 |  | 32.6 | 46.2 | O=C(O)c1ccc(-c2nc3ccccc3n2-c2ccc([N+](=O)[O-])cc2)cc1 |  | > 90 | Active |  | Toxic |
| 29.3 | 1.63 |  | 22.4 | 33.8 | O=[N+]([O-])c1ccc(-c2nc3ccccc3n2-c2ccc([N+](=O)[O-])cc2)cc1 | ≤ 90 | ≤ 90 |  | 42 |  |
| 29 | 1.63 |  | 24.4 | 46 | N#Cc1ccc(-c2nc3ccccc3n2-c2ccc([N+](=O)[O-])cc2)cc1 |  | > 90 | Active |  | Toxic |
| 17.6 | 1.37 |  | 53.2 | 53.9 | O=[N+]([O-])c1ccc(-n2c(-c3ccc(Cl)cc3)nc3ccccc32)cc1 |  | > 90 | Active |  | Toxic |
